Calls of active or inactive are those of the source. The rule behind the calls is not given here.
Key:
Insulin (Homo sapiens) = Insulin (Homo sapiens) (UniProt P01308); test: Binding affinity to human insulin monomer by fluorescence intensity assay
Homo sapiens [1] = species: Homo sapiens; test: Binding affinity to human […] fibril assessed as intrinsic fluorescence intensity
[2] = target: Alpha-synuclein (Homo sapiens) (UniProt P37840); test: Binding affinity to human alpha-synuclein fibril by fluorescence intensity assay
[3] = Binding affinity to human insulin fibril by fluorescence intensity assay
In short: (§1)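 Fibrils grown from human insulin (3 mg/mL, Tris-HCl 50 mM pH 3), E. coli-expressed human α-syn (3 mg/mL, pH 7.4) or Aβ(1–42) (0.5 mg/ml, 1% NH4OH). Fibril level taken as supernatant protein depletion. Fixed fibrils (3.5–11.35) titrated with ligand (DMSO stock diluted into 50 mM Tris-HCl pH 7.4). Plate-reader intensity read at each ligand's maximal excitation/emission wavelengths, dye blanks subtracted. Kd from single-site saturation fit.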

[4] = target: T1, Amyloid-beta precursor protein (Homo sapiens, UniProt P05067); test: Binding affinity to human amyloid beta (1 to 42) fibril assessed as increase in intrinsic fluorescence intensity at 2.25 uM relative to equimolar monomeric specie
T1 sequence (P05067 whole entry): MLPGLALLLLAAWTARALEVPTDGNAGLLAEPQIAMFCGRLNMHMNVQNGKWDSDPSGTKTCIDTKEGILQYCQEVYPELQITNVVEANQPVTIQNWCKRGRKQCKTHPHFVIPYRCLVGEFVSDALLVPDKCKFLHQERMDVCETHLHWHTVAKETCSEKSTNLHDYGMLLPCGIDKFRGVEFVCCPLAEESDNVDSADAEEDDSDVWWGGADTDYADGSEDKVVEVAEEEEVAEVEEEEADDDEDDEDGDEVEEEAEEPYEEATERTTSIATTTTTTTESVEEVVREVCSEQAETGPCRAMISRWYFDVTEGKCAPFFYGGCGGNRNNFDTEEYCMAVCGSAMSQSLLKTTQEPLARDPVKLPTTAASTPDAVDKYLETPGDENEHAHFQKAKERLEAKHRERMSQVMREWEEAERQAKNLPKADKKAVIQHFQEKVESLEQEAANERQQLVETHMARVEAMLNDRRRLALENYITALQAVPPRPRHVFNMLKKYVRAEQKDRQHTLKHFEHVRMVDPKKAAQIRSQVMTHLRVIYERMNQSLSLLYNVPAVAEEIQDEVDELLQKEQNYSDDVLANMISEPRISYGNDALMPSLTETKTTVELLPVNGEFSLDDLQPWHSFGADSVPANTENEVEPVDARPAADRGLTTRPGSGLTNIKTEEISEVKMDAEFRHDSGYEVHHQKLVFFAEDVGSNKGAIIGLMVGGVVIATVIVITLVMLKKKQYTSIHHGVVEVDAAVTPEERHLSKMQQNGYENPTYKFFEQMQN

[5] = target: T1, Amyloid-beta precursor protein; test: Binding affinity to human amyloid beta (1 to 42) monomer by fluorescence intensity assay
Albumin = Albumin (Bos taurus, UniProt P02769); test: Binding affinity to bovine serum albumin by fluorescence intensity assay; format: ADME; conditions: cattle, isolated protein
Chain of Albumin (P02769 whole entry): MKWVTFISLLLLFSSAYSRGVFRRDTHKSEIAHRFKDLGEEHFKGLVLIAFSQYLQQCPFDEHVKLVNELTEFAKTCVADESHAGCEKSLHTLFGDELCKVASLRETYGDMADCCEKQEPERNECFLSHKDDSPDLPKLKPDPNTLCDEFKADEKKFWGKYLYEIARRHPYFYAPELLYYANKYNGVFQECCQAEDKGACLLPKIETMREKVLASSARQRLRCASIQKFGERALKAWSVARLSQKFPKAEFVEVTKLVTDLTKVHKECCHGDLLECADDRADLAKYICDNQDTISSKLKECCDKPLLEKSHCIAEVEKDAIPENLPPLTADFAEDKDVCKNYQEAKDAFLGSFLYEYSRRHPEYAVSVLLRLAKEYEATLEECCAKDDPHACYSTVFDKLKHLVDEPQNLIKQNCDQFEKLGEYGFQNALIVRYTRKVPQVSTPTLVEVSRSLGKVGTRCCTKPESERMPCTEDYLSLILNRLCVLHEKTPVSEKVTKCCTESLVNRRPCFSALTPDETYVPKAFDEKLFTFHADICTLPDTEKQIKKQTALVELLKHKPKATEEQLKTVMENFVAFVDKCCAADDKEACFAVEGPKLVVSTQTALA
In short: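 BSA titrated with increasing ligand concentrations in 50 mM Tris-HCl pH 7.4, in the same way as the fibril assays. Intrinsic fluorescence intensity was read on a plate reader with dye-blank background subtracted. Kd came from a single-site saturation curve fit.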

Homo sapiens [6] = species: Homo sapiens; test: Binding affinity to human insulin fibril assessed as increase in intrinsic fluorescence intensity at 2.25 uM relative to equimolar monomeric specie
Homo sapiens [7] = species: Homo sapiens; test: Binding affinity to human insulin fibril assessed as intrinsic fluorescence intensity
[8] = target: T1, Amyloid-beta precursor protein; test: Binding affinity to human amyloid beta (1 to 42) fibril assessed as intrinsic fluorescence intensity
Homo sapiens [9] = species: Homo sapiens; test: Binding affinity to human […] fibril assessed as increase in intrinsic fluorescence intensity at 2.25 uM relative to equimolar monomeric specie
[10] = target: Alpha-synuclein (Homo sapiens) (UniProt P37840); test: Binding affinity to human alpha-synuclein monomer expressed in Escherichia coli BL21 by fluorescence intensity assay
[11] = target: T1, Amyloid-beta precursor protein; test: Binding affinity to human amyloid beta (1 to 42) fibril by fluorescence intensity assay
In short: as §1, with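 “depletion.” for “depletion. Fixed fibrils (3.5–11.35) titrated with ligand (DMSO stock diluted into 50 mM Tris-HCl pH 7.4).”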

Chain of Insulin (Homo sapiens) (P01308 whole entry): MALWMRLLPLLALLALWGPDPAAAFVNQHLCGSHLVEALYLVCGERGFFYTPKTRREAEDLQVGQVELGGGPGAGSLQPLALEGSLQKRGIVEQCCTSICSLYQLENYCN

| Activity (Insulin (Homo sapiens)) | Activity (Homo sapiens [1]) | Kd [2] | Kd [3] | fold change (FC) [4] | Activity [5] | Activity (Albumin) | fold change (FC) (Homo sapiens [6]) | Activity (Homo sapiens [7]) | Activity [8] | fold change (FC) (Homo sapiens [9]) | Activity [10] | Kd [11] | SMILES |
| --- | --- | --- | --- | --- | --- | --- | --- | --- | --- | --- | --- | --- | --- |
|  |  |  | 2.54 µM⁻¹ |  |  |  |  |  |  |  |  |  | Cc1ccc2c(c1)sc(-c1ccc(N(C)C)cc1)[n+]2C.[Cl-] [THIOFLAVIN T] |
| inactive | Active |  |  |  | inactive | Not Active |  | Active | Active |  | inactive |  | CN(CCF)c1ccc(/C=C\c2nc3ccccc3[nH]2)cc1 |
| inactive | Active | 1.85 µM⁻¹ | 3.86 µM⁻¹ | 5.9 | inactive | Not Active | 2.84 | Active | Active | 2.84 | inactive | 3.52 µM⁻¹ | CN(CCF)c1ccc(/C=C\c2nc3ccccc3n2C)cc1 |
| inactive | Active | 1.81 µM⁻¹ | 1.22 µM⁻¹ | 5.17 | inactive | Not Active | 3.63 | Active | Active | 2.23 | inactive | 5.19 µM⁻¹ | CN(CCF)c1ccc(/C=C/c2nc3ccccc3n2C)cc1 |

More lines, now with the values behind:

| SMILES | Activity (Insulin (Homo sapiens)) | Activity (Homo sapiens [1]) | Kd [2] | Kd [3] | fold change (FC) [4] | Activity [5] | Activity (Albumin) | fold change (FC) (Homo sapiens [6]) | Activity (Homo sapiens [7]) | Activity [8] | fold change (FC) (Homo sapiens [9]) | Activity [10] | Kd [11] |
| --- | --- | --- | --- | --- | --- | --- | --- | --- | --- | --- | --- | --- | --- |
| CN(CCF)c1ccc(/C=C/c2nc3ccccc3o2)cc1 | inactive | Active | 3.24 µM⁻¹ | 2.28 µM⁻¹ | 2.69 | inactive | Not Active | 1.98 | Active | Active | 1.98 | inactive | 4.48 µM⁻¹ |
| CN(CCF)c1ccc(/C=C/c2nc3ccccc3s2)cc1 | inactive | Active | 1.38 µM⁻¹ | 1.79 µM⁻¹ | 7.41 | inactive | Not Active | 3.3 | Active | Active | 4.48 | inactive | 10.67 µM⁻¹ |
| CN(CCF)c1ccc(/C=C\c2nc3ccccc3o2)cc1 | inactive | Active | 7.43 µM⁻¹ | 3.24 µM⁻¹ | 1.28 | inactive | Not Active | 1.6 | Active | Active | 1.63 | inactive | 5.99 µM⁻¹ |
| CN(CCF)c1ccc(/C=C/c2nc3ccccc3[nH]2)cc1 | inactive | Active | 3.31 µM⁻¹ | 1.54 µM⁻¹ | 2.71 | inactive | Not Active | 2.49 | Active | Active | 4.5 | inactive | 3.63 µM⁻¹ |
| CN(CCF)c1ccc(/C=C\c2nc3ccccc3s2)cc1 | inactive | Active | 7.35 µM⁻¹ | 8.59 µM⁻¹ | 11.3 | inactive | Not Active | 2.98 | Active | Active | 9.48 | inactive | 23.96 µM⁻¹ |

Reference: ChEMBL document CHEMBL1926592, “Synthesis and in vitro evaluation of fluorinated styryl benzazoles as amyloid-probes” (Bioorg Med Chem, 2011)
